Assay outcomes: PubChem BioAssay, Broad Institute
FGF22 binding-1: binders of human FGF22 protein, primary screen, FGF22 synaptogenesis inhibitor project, biophysical, thermal shift, single point; Fibroblast growth factor 22 (Homo sapiens), Q9HCT0; AID 651658, 2012; recombinant FGF22 thermal shift, SYPRO orange fluorescence; percent of sucrose octasulfate shift, DMSO zero; activity (Tm shift, normalised), % at 9.99 µM; 1.5% of 340,000 active;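 active means mean Tm shift, scaled 0 neutral to 100 positive control, at about 1.3% or above, every replicate too, limit read from the data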
Target sequence (Q9HCT0 whole entry, looked up): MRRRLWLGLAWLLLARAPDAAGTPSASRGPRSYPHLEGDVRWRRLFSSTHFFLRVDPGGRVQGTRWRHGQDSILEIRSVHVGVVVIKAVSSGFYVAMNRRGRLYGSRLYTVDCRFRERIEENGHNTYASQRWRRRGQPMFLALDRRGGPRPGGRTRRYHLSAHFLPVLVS
PDI inh: inhibitors of human PDI, primary screen, biochemical, turbidity, single point, plate reader; 0.052% of 350,000 active; PDI insulin aggregation turbidity, A650, 90 min; inhibition, % at 10 µM; Protein disulfide-isomerase (Homo sapiens), P07237; AID 588391, 2011;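 active means mean inhibition across replicates of 30% or more, whatever share of single replicates reach that level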
Target sequence (P07237 whole entry, looked up): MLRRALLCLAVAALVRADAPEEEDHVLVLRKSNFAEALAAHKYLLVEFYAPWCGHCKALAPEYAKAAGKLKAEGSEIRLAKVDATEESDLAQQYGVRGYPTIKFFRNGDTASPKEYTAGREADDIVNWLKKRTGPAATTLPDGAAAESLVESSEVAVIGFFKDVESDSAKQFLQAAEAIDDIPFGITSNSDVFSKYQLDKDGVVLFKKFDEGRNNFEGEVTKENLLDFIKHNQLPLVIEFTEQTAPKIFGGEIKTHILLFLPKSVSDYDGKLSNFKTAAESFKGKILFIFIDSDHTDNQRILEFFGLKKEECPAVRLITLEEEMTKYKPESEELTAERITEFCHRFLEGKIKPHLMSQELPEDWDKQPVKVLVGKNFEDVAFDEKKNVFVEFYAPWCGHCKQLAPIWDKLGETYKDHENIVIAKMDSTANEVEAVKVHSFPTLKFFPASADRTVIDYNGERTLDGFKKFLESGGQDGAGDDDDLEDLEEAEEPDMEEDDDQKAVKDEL
ERp5 block: inhibitors of ERp5-driven insulin aggregation, primary screen, biochemical, turbidity, absorbance 650 nm, single point; AID 651711, 2012; Protein disulfide-isomerase A6 (Homo sapiens), Q15084; 90 min; inhibition, % at 9.99 µM; 0.05% of 350,000 active;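 active means mean replicate inhibition above about 25%, with every replicate also reaching it, limit read from the data, passing the limit was not always enough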
S100A4 inh HTS: inhibitors of S100A4-myosin IIA peptide binding, primary screen, biochemical, fluorescence polarization, TAMRA-MyoIIA peptide | Protein S100-A4 (Homo sapiens), P26447 | inhibition, % at 10.7 µM | 0.14% of 360,000 active;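 active means mean inhibition of at least 70% across replicates, with every replicate also reaching that level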
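assay system = human S100A4 monomer with TAMRA-labelled myosin IIA peptide | also added = labelled myosin peptide probe, 5 nM | incubation = 5 min between mix addition and reading | control set = DMSO and TFP controls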
ERAP1 inh: human ERAP1 aminopeptidase inhibitors, primary screen, biochemical, single point, plate reader; Endoplasmic reticulum aminopeptidase 1 (Homo sapiens), Q9NZ08; recombinant ERAP1, Leu-AMC fluorescence, 60 min; inhibition, % at 10.7 µM; 0.15% of 340,000 active; AID 652197, 2013;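 active means mean replicate inhibition of at least 30%, or all replicates individually reaching that 30% level; inactive means mean below 30% and not every replicate reaching it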;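 further: 0% = neutral control wells and 100% = L-leucinethiol positive control wells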
FGF22 binding-2: binders of human FGF22 protein, dose response, FGF22 synaptogenesis inhibitor project, biophysical, thermal shift, cherry-pick retest. shares compounds with FGF22 binding-1. recombinant FGF22 thermal shift, SYPRO orange fluorescence. thermal shift activity, °C (ΔTm) at 38 µM. 2% of 1,000 active;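 active means fitted rise in melting shift crosses a set limit at or below the top valid dose tested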
FGF22 TSA DP: binders of human FGF22 protein, dose response, FGF22 synaptogenesis inhibitor project, biophysical, thermal shift, dry powder | Thermal shift assay, SYPRO orange, melting temperature shift | shares compounds with FGF22 binding-1 | Tm shift (activity), % at 38 µM | 50 tested, under 10 active;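 active means compounds whose fitted dose curve of melting temperature shift rises past a set threshold within the tested doses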
TSA no protein: compound-only thermal shift signal without protein, dose response, artefact control for FGF22 binder project, biochemical, cherry-picked samples, RT-PCR instrument; shares compounds with FGF22 binding-1; compound-only SYPRO orange thermal shift counter-screen, no protein; AC50, µM (highest dose often 38 µM); 2% of 1,000 active;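 active means rising signal whose fitted curve reaches the 0.54 level within the top valid dose, showing a melting point, actives reach about 13 µM in these data; inactive means the rest, including activity in the opposite direction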; further: value is where the raw curve crosses a fixed level and not half-maximal
Active calls of the source: *; i = inactive; x = no result shown; ! = not active in a repeat; [ ] = dose if it differs, or a comment. Only a selection was taken, and hits are over-represented in it overall.

SMILES | FGF22 binding-1 | PDI inh | ERp5 block | S100A4 inh HTS | ERAP1 inh | FGF22 binding-2 | TSA no protein | others
COc1cc2c(cc1OC)C(C)N(C(=O)Cc1ccc(C(F)(F)F)cc1)CC2 (configuration not stated) | 0 | -3 | -1 | 3 | -2 | x | x
COC(=O)c1ccc2c(=O)n(CCCCCC(=O)O)c(=O)[nH]c2c1 | 0 | 3 | 8 | -7 | 5 | x | x
CN1C(=O)NC(NS(=O)(=O)c2ccc(N)cc2)(C(F)(F)F)C1=O (configuration not stated) | 3.8* | -9 | 3 | -6 | -8 | 0.1 | i
O=C(CCNC(=O)C1CCN(S(=O)(=O)c2ccc(F)cc2)CC1)NCc1cccnc1 | 0 | 9 | -6 | 3 | 2 | x | x
CC(=O)Nc1cc(-c2ccccc2Cl)cn2c(-c3ccc(S(C)(=O)=O)cc3)cnc12 | 1.7* | 2 | 3 | 2 | -3 | -0.006 | i
CC(C)c1ccc(NC2CCCN(C(=O)c3cc(C(C)C)[nH]n3)C2)cc1 (configuration not stated) | 28* | -1 | 2 | -3 | 3 | 0.2 | i
CCCN(C)C[C@H]1Oc2cc(C#Cc3cccnc3)ccc2S(=O)(=O)N([C@H](C)CO)C[C@@H]1C | 1.3* | x | -4 | -11 | 1 | 0.002 | i
CC(C)NC(=O)N1C[C@H]2[C@@H](c3ccccc31)[C@H](CO)N2C(=O)c1cccnc1 | 1.3* | x | -3 | 3 | x | -0.023 | i
O=C(Nc1ccc(S(=O)(=O)N2CCCC2)cc1)c1ccccc1 | 1.6* | 3 | 5 | -5 | 1 | -0.15 | i | FGF22 TSA DP=0
COc1cccc(C#Cc2ccc([C@H]3[C@H]4CN(S(=O)(=O)c5ccccc5C)CC(=O)N4[C@H]3CO)cc2)c1 | 1.4* | x | -3 | -5 | 2 | -0.078 | i
COc1ccc(S(=O)(=O)Nc2cc3c4c(c2)CCN4C(=O)CC3)cc1OC | 12* | -1 | 1 | 3 | 2 | -0.008 | i
NC(c1ccccc1)c1csc(NC(=O)Nc2cccc(Cl)c2)n1 (configuration not stated) | 0 | 5 | 13 | -4 | 4 | x | x
CCOC(=O)C1=C(c2ccccc2)NC(=S)NC1C (configuration not stated) | x | -3 | x | x | x | x | x
O=C(Nc1ccc(Cl)cc1)N1C[C@@H]2[C@H](c3ccccc31)[C@H](CO)N2C(=O)C1CC1 | 3.4* | x | 1 | 7 | -3 | 0.09 | i
COc1ccccc1S(=O)(=O)N(C)C[C@@H]1Oc2cc(C#CCC(C)C)ccc2S(=O)(=O)N([C@@H](C)CO)C[C@H]1C | 21* | x | -2 | -2 | 3 | -1.1[42 µM] | i
COc1cccc(NC(=O)N[C@H]2C=C[C@H](CC(=O)N3CCN(C)CC3)O[C@H]2CO)c1 | x | x | -5 | -4 | -2 | x | x
O=C1C=CCCN1S(=O)(=O)/C=C/c1ccccc1 | 17* | x | 3 | -21 | 0 | 0.039 | i
C[C@@H]1CN([C@H](C)CO)C(=O)c2cc(NC(=O)Cc3cn(C)c4ccccc34)ccc2O[C@@H]1CN(C)S(=O)(=O)c1ccccc1 | 25* | x | 9 | 4 | -1 | 0.16 | i
CC1C(=O)Nc2ccc(S(=O)(=O)NCCc3ccc(Cl)cc3)cc2NC1=O (configuration not stated) | 1.6* | x | -5 | 1 | -2 | -0.37 | i
S=C(Nc1ccc(N2CCOCC2)cc1)Nc1ccc2snnc2c1 | 1.6* | -4 | 1 | 1 | 0 | -0.23 | i
C[C@H]1CN([C@@H](C)CO)C(=O)c2cccc(NC(=O)Nc3ccc4c(c3)OCO4)c2O[C@H]1CN(C)S(=O)(=O)c1cn(C)cn1 | 1.6* | x | 2 | 1 | 3 | -0.079 | i
COc1ccc(C)cc1NS(=O)(=O)c1ccc(NS(=O)(=O)c2ccc(NC(C)=O)cc2)cc1 | 2.9* | -5 | -5 | -10 | 2 | -0.008 | i | FGF22 TSA DP=0
CC(=O)NC(Cc1c[nH]c2ccccc12)C(=O)NCCc1ccccn1 (configuration not stated) | 1.6* | 3 | 1 | -12 | -1 | 0.2 | i
COc1cccc(N)c1 | 0 | x | -1 | -1 | x | x | x
CCN(CC)CCNC(=O)c1ccc(NC(=O)c2ccc(S(=O)(=O)N(C)c3ccccc3OC)cc2)cc1 | 0 | 1 | -5 | -16 | -2 | x | x
SMILES | FGF22 binding-1 | PDI inh | ERp5 block | S100A4 inh HTS | ERAP1 inh | FGF22 binding-2 | TSA no protein | others
Cc1ncoc1C(=O)N1CCCC(C(=O)c2cccc(C(F)(F)F)c2)C1 (configuration not stated) | 0 | -17 | 2 | 0 | x | x | x
O=C(N/N=C/c1c(O)ccc2ccccc12)c1[nH]ncc1Br | 1.3* | 1 | -1 | -4 | -3 | -0.32 | i
C#CCN([C@@H]1C(=O)N2[C@@H]1SC(C)(C)[C@@H]2C(=O)OC)[C@@H](/C=C/C1CC1)[C@H](O)Cc1ccccc1 | 0 | x | 0 | 6 | 2 | x | x
CC(=O)NC1=NN(C(C)=O)C(C)(c2cccc([N+](=O)[O-])c2)S1 (configuration not stated) | 0 | 4 | 7 | -5 | -2 | x | x
COc1ccc(NC(=O)Nc2cccc3c2O[C@H](CN(C)Cc2ccc(-c4ccccc4)cc2)[C@H](C)CN([C@H](C)CO)C3=O)cc1 | 0 | x | -3 | 13 | -2 | x | x
CC(C)(C)c1ccc(N/N=C(\C#N)S(=O)(=O)C(C)(C)C)cc1 | 0 | 4 | 7 | 1 | 8 | x | x
Nc1nc(-c2cccnc2)nn1C(=O)c1ccc(F)cc1 | 1.7* | -5 | 3 | 11 | -16 | 0.22 | i
COc1ccc(S(=O)(=O)Nc2ccc(NC(C)=O)cc2)cc1Cl | 1.7* | -6 | 2 | -6 | -3 | -0.005 | i
CCN1CCN(c2nc3sc4c(c3c(=O)n2-c2ccc(OC)cc2)CCCCC4)CC1 | x | 13 | x | x | x | x | x
O=C(O)c1ccccc1N1C(=O)C2C3CCC(C3)C2C1=O (configuration not stated) | 0 | 0 | -1 | -1 | 1 | x | x
